Measurements: ChEMBL document CHEMBL1687725, “Pharmacokinetics and safety of caspofungin in older infants and toddlers” (Antimicrob Agents Chemother, 2009)

Assays:
[1] = system: Homo sapiens; assay: Clearance in 12-17 years old adolescents at 50 mg/m'2, iv dosed once daily measured on day 1 post dose; assay type: ADME, organism-based; conditions: in vivo
[2] = organism: Homo sapiens; assay: Clearance in 3 to 24 months old infants/toddlers measured on day 1 post dose; conditions: in vivo
[3] = Cmax in plasma of in 17 years old infants/toddlers measured on day 4 post dose; assay type: ADME, organism-based; conditions: human
[4] = Cmax in plasma of 12-17 years old adolescents at 50 mg/m'2, iv dosed once daily measured on day 1 post dose; assay type: ADME, organism-based; design: route intravenous; conditions: human
[5] = AUC (0 to 24 hrs) in 20 […] old infants/toddlers measured on day 1 post dose; assay type: ADME, organism-based; design: time < 24 hr; conditions: human, plasma
[6] = system: Homo sapiens; assay: Cmin in plasma of 2-11 years old children at 50 mg/m'2, iv dosed once daily measured on day 1 post dose; assay type: ADME, organism-based; conditions: in vivo
[7] = AUC (0 to 24 hrs) in 12 […] old infants/toddlers measured on day 1 post dose; assay type: ADME, organism-based; design: time < 24 hr; conditions: human, plasma
[8] = system: Homo sapiens; assay: Clearance in 3-24 months old infants/toddlers at 50 mg/m'2, iv dosed once daily measured on day 1 post dose; assay type: ADME, organism-based; conditions: in vivo
[9] = system: Homo sapiens; assay: Clearance in adult human at 50 mg, iv dosed once daily measured on day 1 post dose; assay type: ADME, organism-based; conditions: in vivo
[10] = AUC (0 to 24 hrs) in 12-17 years old adolescents at 50 mg/m'2, iv dosed once daily measured on day 1 post dose; assay type: ADME, organism-based; design: time < 24 hr, route intravenous; conditions: human, plasma
[11] = Cmax in plasma of in 3 to 24 months old infants/toddlers measured on day 4 post dose; conditions: human
[12] = Cmax in plasma of in 13 […] old infants/toddlers measured on day 1 post dose; assay type: ADME, organism-based; conditions: human
[13] = Cmax in plasma of 3-24 months old infants/toddlers at 50 mg/m'2, iv dosed once daily measured on day 4 post dose; assay type: ADME, organism-based; design: route intravenous; conditions: human
[14] = AUC (0 to 24 hrs) in 13 […] old infants/toddlers measured on day 4 post dose; assay type: ADME, organism-based; design: time < 24 hr; conditions: human, plasma
[15] = organism: Homo sapiens; assay: Clearance in 17 […] old infants/toddlers measured on day 1 post dose; assay type: ADME, organism-based; conditions: in vivo
[16] = AUC (0 to 24 hrs) in infants/toddlers measured on day 1 post dose; conditions: human, plasma
[17] = AUC (0 to 24 hrs) in 3-24 months old infants/toddlers at 50 mg/m'2, iv dosed once daily measured on day 1 post dose; assay type: ADME, organism-based; design: time < 24 hr, route intravenous; conditions: human, plasma
[18] = system: Homo sapiens; assay: Clearance in 2-11 years old children at 50 mg/m'2, iv dosed once daily measured on day 1 post dose; assay type: ADME, organism-based; conditions: in vivo
[19] = AUC (0 to 24 hrs) in 2-11 years old children at 50 mg/m'2, iv dosed once daily measured on day 4 post dose; assay type: ADME, organism-based; design: time < 24 hr, route intravenous; conditions: human, plasma
[20] = Cmax in plasma of adult human at 50 mg, iv dosed once daily measured on day 1 post dose; assay type: ADME, organism-based; design: dose 50 mg, route intravenous
[21] = organism: Homo sapiens; assay: (§1) Cmax in plasma of in 12 […] old infants/toddlers measured on day 4 post dose; assay type: ADME, organism-based; conditions: in vivo
[22] = as §1; assay type: ADME, organism-based; conditions: human, plasma
[23] = AUC (0 to 24 hrs) in 12 […] old infants/toddlers measured on day 4 post dose; assay type: ADME, organism-based; design: time < 24 hr; conditions: human, plasma
[24] = Cmax in plasma of adult human at 70 mg, iv dosed once daily measured on day 1 post dose; assay type: ADME, organism-based; design: dose 70 mg, route intravenous
[25] = AUC (0 to 24 hrs) in infants/toddlers measured on day 4 post dose; conditions: human, plasma
[26] = organism: Homo sapiens; assay: Clearance in 12 […] old infants/toddlers measured on day 1 post dose; assay type: ADME, organism-based; conditions: in vivo
[27] = Cmax in plasma of in 17 […] old infants/toddlers measured on day 1 post dose; assay type: ADME, organism-based; conditions: human
[28] = Cmax in plasma of in […] infants/toddlers measured on day 1 post dose; assay type: ADME, organism-based; conditions: human
[29] = AUC (0 to 24 hrs) in adult human at 70 mg, iv dosed once daily measured on day 3 to 14 post dose; assay type: ADME, organism-based; design: dose 70 mg, time < 24 hr, route intravenous; conditions: plasma
[30] = Cmax in plasma of 2-11 years old children at 50 mg/m'2, iv dosed once daily measured on day 1 post dose; assay type: ADME, organism-based; design: route intravenous; conditions: human
[31] = organism: Homo sapiens; assay: Clearance in infants/toddlers measured on day 1 post dose; conditions: in vivo
[32] = Cmax in plasma of 12-17 years old adolescents at 50 mg/m'2, iv dosed once daily measured on day 4 post dose; assay type: ADME, organism-based; design: route intravenous; conditions: human
[33] = AUC (0 to 24 hrs) in adult human at 50 mg, iv dosed once daily measured on day 1 post dose; assay type: ADME, organism-based; design: time < 24 hr, dose 50 mg, route intravenous; conditions: plasma
[34] = Cmax in plasma of in 12 […] old infants/toddlers measured on day 1 post dose; assay type: ADME, organism-based; conditions: human
[35] = organism: Homo sapiens; assay: Clearance in 10 […] old infants/toddlers measured on day 1 post dose; assay type: ADME, organism-based; conditions: in vivo
[36] = system: Homo sapiens; assay: Clearance in adult human at 70 mg, iv dosed once daily measured on day 1 post dose; assay type: ADME, organism-based; conditions: in vivo
[37] = AUC (0 to 24 hrs) in adult human at 70 mg, iv dosed once daily measured on day 1 post dose; assay type: ADME, organism-based; design: dose 70 mg, time < 24 hr, route intravenous; conditions: plasma
[38] = Cmax in plasma of in 10 years old infants/toddlers measured on day 4 post dose; assay type: ADME, organism-based; conditions: human
[39] = AUC (0 to 24 hrs) in 20 […] old infants/toddlers measured on day 4 post dose; assay type: ADME, organism-based; design: time < 24 hr; conditions: human, plasma
[40] = AUC (0 to 24 hrs) in 2-11 years old children at 50 mg/m'2, iv dosed once daily measured on day 1 post dose; assay type: ADME, organism-based; design: time < 24 hr, route intravenous; conditions: human, plasma
[41] = AUC (0 to 24 hrs) in adult human at 50 mg, iv dosed once daily measured on day 3 to 14 post dose; assay type: ADME, organism-based; design: dose 50 mg, time < 24 hr, route intravenous; conditions: plasma
[42] = Cmax in plasma of 3-24 months old infants/toddlers at 50 mg/m'2, iv dosed once daily measured on day 1 post dose; assay type: ADME, organism-based; design: route intravenous; conditions: human
[43] = Cmax in plasma of in 20 […] old infants/toddlers measured on day 4 post dose; assay type: ADME, organism-based; conditions: human
Outline: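 Infants/toddlers (10 to 24 months) with fever and neutropenia received caspofungin 50 mg/m2 once daily as a 1-h infusion. C1 is the observed plasma concentration at the end of the first (day 1) or fourth (day 4) infusion, sampled from 20 min before to 30 min after the end of infusion. Caspofungin was measured by HPLC with fluorescence detection.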

[44] = Cmax in plasma of in 10 […] old infants/toddlers measured on day 1 post dose; assay type: ADME, organism-based; conditions: human
[45] = AUC (0 to 24 hrs) in 3-24 months old infants/toddlers at 50 mg/m'2, iv dosed once daily measured on day 4 post dose; assay type: ADME, organism-based; design: time < 24 hr, route intravenous; conditions: human, plasma
[46] = AUC (0 to 24 hrs) in 17 […] old infants/toddlers measured on day 4 post dose; assay type: ADME, organism-based; design: time < 24 hr; conditions: human, plasma
[47] = Cmax in plasma in infants/toddlers measured on day 4 post dose; conditions: human
[48] = Cmax in plasma of adult human at 70 mg, iv dosed once daily measured on day 3 to 14 post dose; assay type: ADME, organism-based; design: dose 70 mg, route intravenous
[49] = AUC (0 to 24 hrs) in 12-17 years old adolescents at 50 mg/m'2, iv dosed once daily measured on day 4 post dose; assay type: ADME, organism-based; design: time < 24 hr, route intravenous; conditions: human, plasma
[50] = Cmax in plasma of 2-11 years old children at 50 mg/m'2, iv dosed once daily measured on day 4 post dose; assay type: ADME, organism-based; design: route intravenous; conditions: human
[51] = AUC (0 to 24 hrs) in 10 […] old infants/toddlers measured on day 1 post dose; assay type: ADME, organism-based; design: time < 24 hr; conditions: human, plasma
[52] = AUC (0 to 24 hrs) in 17 […] old infants/toddlers measured on day 1 post dose; assay type: ADME, organism-based; design: time < 24 hr; conditions: human, plasma
[53] = AUC (0 to 24 hrs) in 10 […] old infants/toddlers measured on day 4 post dose; assay type: ADME, organism-based; design: time < 24 hr; conditions: human, plasma
[54] = Cmax in plasma of adult human at 50 mg, iv dosed once daily measured on day 3 to 14 post dose; assay type: ADME, organism-based; design: dose 50 mg, route intravenous
[55] = Cmax in plasma in infants/toddlers measured on day 1 post dose; conditions: human

CL [1]: 6.3 ml/min/m2
CL [2]: 5.98 ml/min/m2
Cmax [3]: 16400 ng/mL
Cmax [4]: 8950 ng/mL
AUC(0-t) at 24 h [5]: 97.4 µg·h/mL
Cmin [6]: 1090 ng/mL
AUC(0-t) at 24 h [7]: 109 µg·h/mL
CL [8]: 6.05 ml/min/m2
CL [9]: 6.07 ml/min/m2
AUC(0-t) at 24 h [10]: 77.6 µg·h/mL
Cmax [11]: 16900 ng/mL
Cmax [12]: 15800 ng/mL
Cmax [13]: 17200 ng/mL
AUC at 24 h [14]: 121 µg·h/mL
CL [15]: 4.94 ml/min/m2
AUC(0-t) at 24 h [16]: 120 µg·h/mL
AUC(0-t) at 24 h [17]: 120 µg·h/mL
CL [18]: 7.78 ml/min/m2
AUC at 24 h [19]: 115 µg·h/mL
Cmax [20]: 7670 ng/mL
Cmax [21]: 17960 ng/mL
Cmax [22]: 15900 ng/mL
AUC at 24 h [23]: 122 µg·h/mL
Cmax [24]: 10000 ng/mL
AUC at 24 h [25]: 171 µg·h/mL
CL [26]: 6.44 ml/min/m2
Cmax [27]: 13900 ng/mL
Cmax [28]: 13000 ng/mL
AUC at 24 h [29]: 154 µg·h/mL
Cmax [30]: 14000 ng/mL
CL [31]: 6.82 ml/min/m2
Cmax [32]: 12900 ng/mL
AUC(0-t) at 24 h [33]: 70.6 µg·h/mL
Cmax [34]: 17500 ng/mL
CL [35]: 4.37 ml/min/m2
CL [36]: 5.2 ml/min/m2
AUC(0-t) at 24 h [37]: 97.1 µg·h/mL
Cmax [38]: 15200 ng/mL
AUC at 24 h [39]: 122 µg·h/mL
AUC(0-t) at 24 h [40]: 96.4 µg·h/mL
AUC at 24 h [41]: 103 µg·h/mL
Cmax [42]: 17500 ng/mL
Cmax [43]: 12100 ng/mL
Cmax [44]: 14500 ng/mL
AUC at 24 h [45]: 130 µg·h/mL
AUC at 24 h [46]: 135 µg·h/mL
Cmax [47]: 21300 ng/mL
Cmax [48]: 13300 ng/mL
AUC at 24 h [49]: 117 µg·h/mL
Cmax [50]: 15600 ng/mL
AUC(0-t) at 24 h [51]: 160 µg·h/mL
AUC(0-t) at 24 h [52]: 102 µg·h/mL
AUC at 24 h [53]: 114 µg·h/mL
Cmax [54]: 9390 ng/mL
Cmax [55]: 21500 ng/mL
SMILES: CC[C@H](C)C[C@H](C)CCCCCCCCC(=O)N[C@H]1C[C@@H](O)[C@@H](NCCN)NC(=O)[C@@H]2[C@@H](O)CCN2C(=O)[C@H]([C@H](O)CCN)NC(=O)[C@H]([C@H](O)[C@@H](O)c2ccc(O)cc2)NC(=O)[C@@H]2C[C@@H](O)CN2C(=O)[C@H]([C@@H](C)O)NC1=O [CASPOFUNGIN]
